From ChEMBL document CHEMBL4396947, “Synthesis and characterization of novel isoform-selective IP6K1 inhibitors” (Bioorg Med Chem Lett, 2019)
pIC50, pKi: −log10 of the molar value.

Legend:
[1] = molecular target: Inositol hexakisphosphate kinase 3 (Homo sapiens, UniProt Q96PC2); assay: Inhibition of IP6K3 (unknown origin) incubated for 120 mins using IP6 as substrate in presence of ATP by ADP-Glo reagent based luminescence assay
Method in brief: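 Luminescent ADP-Glo Max format adapted for IP6K, with purified enzyme and ATP at 1 mM, which is consumed as the kinase reaction proceeds. IC50 taken from the resulting inhibition data.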

[2] = molecular target: T1, Inositol hexakisphosphate kinase 1 (Homo sapiens, UniProt Q92551); assay: Binding affinity to IP6K1 (unknown origin) assessed as change in melting temperature at 11.1 uM by SYPRO orange dye based assay
Target sequence in this assay (Q92551 whole entry, looked up): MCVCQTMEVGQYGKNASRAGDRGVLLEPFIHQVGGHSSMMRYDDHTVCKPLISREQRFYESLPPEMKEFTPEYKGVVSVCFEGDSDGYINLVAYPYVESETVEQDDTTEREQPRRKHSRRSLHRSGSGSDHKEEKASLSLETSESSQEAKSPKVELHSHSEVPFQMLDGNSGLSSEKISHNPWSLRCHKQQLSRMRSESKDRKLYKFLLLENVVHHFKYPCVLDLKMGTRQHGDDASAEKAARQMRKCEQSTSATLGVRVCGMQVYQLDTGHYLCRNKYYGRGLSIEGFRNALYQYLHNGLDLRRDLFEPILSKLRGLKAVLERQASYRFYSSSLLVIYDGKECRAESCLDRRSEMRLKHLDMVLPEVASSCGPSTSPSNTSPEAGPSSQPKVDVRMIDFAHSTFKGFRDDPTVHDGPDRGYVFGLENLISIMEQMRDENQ

[3] = organism: Homo sapiens; assay: Inhibition of recombinant full length human PI3K p120gamma R459Q mutant assessed as residual activity at 10 uM using phosphatidylinositol-4,5 bisphosphate as substrate incubated for 40 mins in presence of [gamma-33P]ATP at Km concentration by radiometric assay relative to control
[4] = molecular target: Tyrosine-protein kinase ABL1 (Homo sapiens) (UniProt P00519); assay: Inhibition of human recombinant ABL (27 to end residues) assessed as residual activity at 10 uM using EAIYAAPFAKKK as substrate incubated for 40 mins in presence of [gamma-33P]ATP at Km concentration by radiometric assay relative to control
[5] = molecular target: Mitogen-activated protein kinase kinase kinase 9 (Homo sapiens) (UniProt P80192); assay: Inhibition of recombinant human MLK1 (134 to 414 residues) assessed as residual activity at 10 uM using casein as substrate incubated for 40 mins in presence of [gamma-33P]ATP at Km concentration by radiometric assay relative to control
[6] = molecular target: T1, Inositol hexakisphosphate kinase 1; assay: Inhibition of IP6K1 (unknown origin) in presence of ATP at Km concentration by Cheng-Prusoff equation analysis
Method in brief: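 Purified IP6K isoforms run in the ADP-Glo Max kinase assay with 1 mM ATP. Measured IC50 values converted to Ki with the Cheng-Prusoff equation.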
Target sequence in this assay (Q92551 whole entry): as the sequence (Q92551 whole entry, looked up) above

[7] = organism: Homo sapiens; assay: Selectivity ratio of Ki for IP6K3 (unknown origin) to Ki for IP6K1 (unknown origin)
Method in brief: (§1)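 Purified IP6K1, IP6K2 and IP6K3 were each tested in an ADP-Glo Max luminescence assay optimized for IP6K, with 1 mM ATP consumed as the kinase reaction proceeds. IC50 values from each isoform were converted to Ki with the Cheng-Prusoff equation, and the Ki ratio versus IP6K1 was taken.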

[8] = molecular target: Ribosomal protein S6 kinase alpha-4 (Homo sapiens) (UniProt O75676); assay: Inhibition of full length recombinant human MSK2 assessed as residual activity at 10 uM using GRPRTSSFAEGKK as substrate incubated for 40 mins in presence of [gamma-33P]ATP at Km concentration by radiometric assay relative to control
[9] = molecular target: MAP kinase-interacting serine/threonine-protein kinase 2 (Homo sapiens) (UniProt Q9HBH9); assay: Inhibition of full length recombinant human MNK2 assessed as residual activity at 10 uM using myelin basic protein as substrate incubated for 40 mins in presence of [gamma-33P]ATP at Km concentration by radiometric assay relative to control
[10] = molecular target: Cyclin-dependent kinase 1/cyclin B1 (Homo sapiens) (UniProt P06493+P14635); assay: Inhibition of human full length recombinant CDK1/cyclinB assessed as residual activity at 10 uM using Histone H1 as substrate incubated for 40 mins in presence of [gamma-33P]ATP at Km concentration by radiometric assay relative to control; assay type: protein-complex assay
[11] = molecular target: Insulin-like growth factor 1 receptor (Homo sapiens) (UniProt P08069); assay: Inhibition of human recombinant IGF1R (959 to end residues) assessed as residual activity at 10 uM using KKKSPGEYVNIEF as substrate incubated for 40 mins in presence of [gamma-33P]ATP at Km concentration by radiometric assay relative to control
[12] = molecular target: Ribosomal protein S6 kinase alpha-1 (Homo sapiens) (UniProt Q15418); assay: Inhibition of recombinant full length human RSK1 assessed as residual activity at 10 uM using KKKNRTLSVA as substrate incubated for 40 mins in presence of [gamma-33P]ATP at Km concentration by radiometric assay relative to control
[13] = organism: Homo sapiens; assay: Inhibition of recombinant human MAPKAPK2 A399G mutant (46 to end residues) assessed as residual activity at 10 uM using KKLNRTLSVA as substrate incubated for 40 mins in presence of [gamma-33P]ATP at Km concentration by radiometric assay relative to control
[14] = molecular target: Serine/threonine-protein kinase mTOR (Homo sapiens) (UniProt P42345); assay: Inhibition of full length recombinant human mTOR assessed as residual activity at 10 uM incubated for 40 mins in presence of [gamma-33P]ATP at Km concentration by radiometric assay relative to control
[15] = molecular target: Mitogen-activated protein kinase kinase kinase 5 (Homo sapiens) (UniProt Q99683); assay: Inhibition of recombinant human ASK1 (649 to 946 residues) assessed as residual activity at 10 uM using myelin basic protein as substrate incubated for 40 mins in presence of [gamma-33P]ATP at Km concentration by radiometric assay relative to control
[16] = molecular target: Serine/threonine-protein kinase Nek2 (Homo sapiens) (UniProt P51955); assay: Inhibition of full length recombinant human NEK2 assessed as residual activity at 10 uM using myelin basic protein as substrate incubated for 40 mins in presence of [gamma-33P]ATP at Km concentration by radiometric assay relative to control
[17] = molecular target: Rho-associated protein kinase 1 (Homo sapiens) (UniProt Q13464); assay: Inhibition of recombinant human ROCK1 (17 to 535 residues) assessed as residual activity at 10 uM using KEAKEKRQEQIAKR as substrate incubated for 40 mins in presence of [gamma-33P]ATP at Km concentration by radiometric assay relative to control
[18] = molecular target: Serine/threonine-protein kinase 10 (Homo sapiens) (UniProt O94804); assay: Inhibition of human recombinant LOK (1 to 348 residues) assessed as residual activity at 10 uM using RLGRDKYKTLRQI as substrate incubated for 40 mins in presence of [gamma-33P]ATP at Km concentration by radiometric assay relative to control
[19] = organism: Homo sapiens; assay: Selectivity ratio of Ki for IP6K2 (unknown origin) to Ki for IP6K1 (unknown origin); method in brief: as §1
[20] = molecular target: Inhibitor of nuclear factor kappa-B kinase subunit alpha (Homo sapiens) (UniProt O15111); assay: Inhibition of human full length recombinant IKKalpha assessed as residual activity at 10 uM using peptide as substrate incubated for 40 mins in presence of [gamma-33P]ATP at Km concentration by radiometric assay relative to control
[21] = molecular target: CDK7/Cyclin H/MNAT1 (Homo sapiens) (UniProt P51946+P50613+P51948); assay: Inhibition of human full length recombinant CDK7/cyclinH/MAT1 assessed as residual activity at 10 uM using peptide as substrate incubated for 40 mins in presence of [gamma-33P]ATP at Km concentration by radiometric assay relative to control; assay type: protein-complex assay

Sequence of Mitogen-activated protein kinase kinase kinase 9 (Homo sapiens) (P80192 whole entry, looked up, the tested form may be a part): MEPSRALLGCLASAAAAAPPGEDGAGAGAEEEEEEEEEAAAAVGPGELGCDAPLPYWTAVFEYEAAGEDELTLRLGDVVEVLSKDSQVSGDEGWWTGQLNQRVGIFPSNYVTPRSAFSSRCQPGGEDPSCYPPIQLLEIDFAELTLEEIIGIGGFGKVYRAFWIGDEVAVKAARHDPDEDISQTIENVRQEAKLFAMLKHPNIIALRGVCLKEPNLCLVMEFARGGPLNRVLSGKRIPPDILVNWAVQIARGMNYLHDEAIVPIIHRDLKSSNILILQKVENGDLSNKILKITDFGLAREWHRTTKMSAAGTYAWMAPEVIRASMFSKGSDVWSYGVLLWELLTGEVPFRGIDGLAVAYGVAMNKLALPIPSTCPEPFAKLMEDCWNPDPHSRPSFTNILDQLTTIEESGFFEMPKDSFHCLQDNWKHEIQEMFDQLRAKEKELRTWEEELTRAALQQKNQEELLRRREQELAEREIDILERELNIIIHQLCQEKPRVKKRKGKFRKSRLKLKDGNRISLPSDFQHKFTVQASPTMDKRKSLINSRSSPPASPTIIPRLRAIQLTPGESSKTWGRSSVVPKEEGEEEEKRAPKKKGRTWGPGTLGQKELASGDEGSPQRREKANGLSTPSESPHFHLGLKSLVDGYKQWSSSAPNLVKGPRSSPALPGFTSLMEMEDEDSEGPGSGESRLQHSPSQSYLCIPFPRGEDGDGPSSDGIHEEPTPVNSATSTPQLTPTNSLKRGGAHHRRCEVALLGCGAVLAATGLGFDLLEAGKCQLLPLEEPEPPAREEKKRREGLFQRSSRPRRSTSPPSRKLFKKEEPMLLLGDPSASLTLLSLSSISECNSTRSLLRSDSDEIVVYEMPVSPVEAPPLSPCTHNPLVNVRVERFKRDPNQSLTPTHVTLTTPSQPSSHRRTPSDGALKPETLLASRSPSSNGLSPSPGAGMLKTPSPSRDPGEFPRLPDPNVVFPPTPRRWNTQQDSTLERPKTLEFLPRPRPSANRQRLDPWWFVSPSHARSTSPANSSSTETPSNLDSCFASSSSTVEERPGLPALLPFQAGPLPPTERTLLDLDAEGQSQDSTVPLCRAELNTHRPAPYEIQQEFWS
Sequence of Insulin-like growth factor 1 receptor (Homo sapiens) (P08069 31-736 limits assumed): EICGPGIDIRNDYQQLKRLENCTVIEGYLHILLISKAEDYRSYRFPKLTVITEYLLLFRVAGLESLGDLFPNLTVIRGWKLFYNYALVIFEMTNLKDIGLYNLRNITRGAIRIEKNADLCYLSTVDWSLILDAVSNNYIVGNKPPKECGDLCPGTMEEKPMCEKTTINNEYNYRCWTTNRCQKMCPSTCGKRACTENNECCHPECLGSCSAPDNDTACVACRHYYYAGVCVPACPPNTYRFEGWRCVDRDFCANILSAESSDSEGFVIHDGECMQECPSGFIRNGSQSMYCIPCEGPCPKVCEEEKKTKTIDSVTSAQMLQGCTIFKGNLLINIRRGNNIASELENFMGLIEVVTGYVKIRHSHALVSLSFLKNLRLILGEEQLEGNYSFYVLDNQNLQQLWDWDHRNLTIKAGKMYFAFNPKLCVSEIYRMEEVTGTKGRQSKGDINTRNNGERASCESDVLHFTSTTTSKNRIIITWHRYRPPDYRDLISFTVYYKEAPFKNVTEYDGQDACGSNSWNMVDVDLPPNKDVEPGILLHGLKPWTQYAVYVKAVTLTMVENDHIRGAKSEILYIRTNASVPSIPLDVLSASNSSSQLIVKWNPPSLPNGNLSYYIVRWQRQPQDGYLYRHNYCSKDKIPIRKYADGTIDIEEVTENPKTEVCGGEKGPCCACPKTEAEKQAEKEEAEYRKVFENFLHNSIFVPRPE
Sequence of Insulin-like growth factor 1 receptor (Homo sapiens) (P08069 741-1367 limits assumed): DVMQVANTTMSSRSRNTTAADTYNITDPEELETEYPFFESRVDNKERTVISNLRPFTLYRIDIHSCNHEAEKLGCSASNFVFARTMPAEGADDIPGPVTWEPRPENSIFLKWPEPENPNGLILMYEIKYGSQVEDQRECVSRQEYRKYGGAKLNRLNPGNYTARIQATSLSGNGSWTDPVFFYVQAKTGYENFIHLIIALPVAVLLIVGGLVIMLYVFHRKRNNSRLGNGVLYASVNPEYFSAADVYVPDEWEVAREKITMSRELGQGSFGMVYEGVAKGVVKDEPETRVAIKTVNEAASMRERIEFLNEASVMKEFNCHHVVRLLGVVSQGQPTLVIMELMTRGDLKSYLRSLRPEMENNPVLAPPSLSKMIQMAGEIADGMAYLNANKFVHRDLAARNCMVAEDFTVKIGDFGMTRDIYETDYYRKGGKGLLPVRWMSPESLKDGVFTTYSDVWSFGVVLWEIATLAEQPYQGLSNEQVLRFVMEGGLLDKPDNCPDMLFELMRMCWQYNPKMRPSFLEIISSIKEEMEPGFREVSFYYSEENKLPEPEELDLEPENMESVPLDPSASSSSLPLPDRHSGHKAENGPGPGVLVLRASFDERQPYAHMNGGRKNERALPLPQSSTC
Sequence of MAP kinase-interacting serine/threonine-protein kinase 2 (Homo sapiens) (Q9HBH9 whole entry, looked up): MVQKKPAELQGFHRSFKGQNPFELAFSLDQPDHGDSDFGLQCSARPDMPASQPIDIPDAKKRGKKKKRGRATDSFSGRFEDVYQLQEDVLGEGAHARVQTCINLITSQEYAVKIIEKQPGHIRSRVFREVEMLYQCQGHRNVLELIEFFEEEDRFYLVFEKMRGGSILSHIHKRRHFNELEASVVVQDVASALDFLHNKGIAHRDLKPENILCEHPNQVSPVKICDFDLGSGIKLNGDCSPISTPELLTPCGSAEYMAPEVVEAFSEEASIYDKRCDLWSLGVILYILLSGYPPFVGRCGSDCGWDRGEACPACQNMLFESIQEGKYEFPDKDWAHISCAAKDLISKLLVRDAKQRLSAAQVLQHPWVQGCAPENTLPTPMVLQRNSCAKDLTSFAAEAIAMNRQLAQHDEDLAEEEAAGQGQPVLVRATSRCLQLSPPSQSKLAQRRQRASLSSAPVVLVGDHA
Sequence of Ribosomal protein S6 kinase alpha-1 (Homo sapiens) (Q15418 whole entry): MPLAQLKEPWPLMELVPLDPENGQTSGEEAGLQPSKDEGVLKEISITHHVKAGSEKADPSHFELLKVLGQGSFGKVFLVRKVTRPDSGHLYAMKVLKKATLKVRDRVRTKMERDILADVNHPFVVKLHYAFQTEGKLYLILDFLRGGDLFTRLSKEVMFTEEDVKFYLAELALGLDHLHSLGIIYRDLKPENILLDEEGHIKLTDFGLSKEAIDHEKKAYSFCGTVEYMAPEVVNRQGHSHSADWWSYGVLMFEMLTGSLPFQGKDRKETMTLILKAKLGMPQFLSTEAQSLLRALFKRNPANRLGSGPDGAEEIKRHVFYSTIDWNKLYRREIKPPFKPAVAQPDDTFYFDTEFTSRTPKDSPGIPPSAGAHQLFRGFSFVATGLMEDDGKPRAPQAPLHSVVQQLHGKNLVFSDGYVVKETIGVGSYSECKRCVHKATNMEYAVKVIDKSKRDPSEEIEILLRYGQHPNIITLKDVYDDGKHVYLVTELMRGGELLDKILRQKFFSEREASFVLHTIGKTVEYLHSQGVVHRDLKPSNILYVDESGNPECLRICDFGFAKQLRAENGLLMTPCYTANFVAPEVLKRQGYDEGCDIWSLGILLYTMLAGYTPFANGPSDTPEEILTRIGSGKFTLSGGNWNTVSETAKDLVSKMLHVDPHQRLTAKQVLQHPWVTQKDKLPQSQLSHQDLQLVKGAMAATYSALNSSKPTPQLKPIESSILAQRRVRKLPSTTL
Sequence of Inhibitor of nuclear factor kappa-B kinase subunit alpha (Homo sapiens) (O15111 whole entry): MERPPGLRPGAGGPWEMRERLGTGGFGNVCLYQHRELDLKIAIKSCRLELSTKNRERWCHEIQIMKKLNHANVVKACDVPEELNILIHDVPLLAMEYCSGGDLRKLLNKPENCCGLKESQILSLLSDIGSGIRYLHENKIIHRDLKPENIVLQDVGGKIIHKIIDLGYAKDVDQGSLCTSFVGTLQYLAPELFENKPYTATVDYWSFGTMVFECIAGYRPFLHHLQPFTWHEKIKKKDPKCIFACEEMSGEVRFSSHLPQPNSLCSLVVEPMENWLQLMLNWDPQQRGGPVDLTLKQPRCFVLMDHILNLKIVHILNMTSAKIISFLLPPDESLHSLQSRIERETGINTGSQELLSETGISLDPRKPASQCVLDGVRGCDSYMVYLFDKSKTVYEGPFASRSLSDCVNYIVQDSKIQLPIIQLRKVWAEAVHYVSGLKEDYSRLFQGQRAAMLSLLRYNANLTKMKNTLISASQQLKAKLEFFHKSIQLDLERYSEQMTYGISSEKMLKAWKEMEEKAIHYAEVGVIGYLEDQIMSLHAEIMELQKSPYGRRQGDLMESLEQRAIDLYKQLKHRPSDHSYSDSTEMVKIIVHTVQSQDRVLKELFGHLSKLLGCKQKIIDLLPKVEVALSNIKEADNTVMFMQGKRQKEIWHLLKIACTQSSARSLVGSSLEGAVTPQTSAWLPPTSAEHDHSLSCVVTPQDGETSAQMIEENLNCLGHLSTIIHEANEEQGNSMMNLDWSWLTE

SMILES: COc1ccc2c(CCNc3nc(NCc4ccc(=O)[nH]c4)c4nc[nH]c4n3)c[nH]c2c1
- pIC50 [1]: 4.82
- ΔTm [2]: 5.5 °C
- Activity [3]: 94%
- Activity [4]: 90%
- Activity [5]: 24%
- pKi [6]: 6.70
- Ratio Ki [7]: 48.1
- Activity [8]: 96%
- Activity [9]: 76%
- Activity [10]: 83%
- Activity [11]: 86%
- Activity [12]: 45%
- Activity [13]: 102%
- Activity [14]: 85%
- Activity [15]: 72%
- Activity [16]: 87%
- Activity [17]: 91%
- Activity [18]: 97%
- Ratio Ki [19]: 24.4
- Activity [20]: 109%
- Activity [21]: 48%
